Shown are actives, neighbours in structure and some others; about 2.6% of the full set was active somewhere.
PvdQ inh = P. aeruginosa PvdQ acylase inhibitors, primary screen, biochemical, fluorescence, plate reader and imaging, single point. PvdQ acylase [Pseudomonas aeruginosa LESB58]. 340,000 compounds, 0.063% hits. AID 488965, 2010. inhibition, % at 10 µM. purified PvdQ acylase; in the data active means inhibition above about 30%, passing the limit was not always enough; inconclusive means no clear call, values can overlap the other calls;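 further: 0% = vehicle neutral wells and 100% = reference inhibitor wells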
SR-BI HDL uptake = inhibitors of SR-BI mediated HDL lipid uptake, primary screen, ldlA[mSR-BI] cells, fluorescence, single point; Scavenger receptor class B member 1 (Mus musculus), Q61009; ldlA[mSR-BI] CHO cells, DiI-HDL uptake fluorescence, 3 h; inhibition, % at 12.5 µM; 320,000 compounds, 0.96% hits;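 active means mean replicate inhibition of at least 70% and a set share of replicates each scoring 70 or more; inconclusive means meets just one of the two criteria; inactive means fails both criteria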;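 further: 0% = median of neutral control wells and 100% = median of positive control wells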
rRNA inh HTS = reduced GFP signal of wild-type E. coli, primary screen, bacterial rRNA inhibitor project, GFP/RFP fluorescence, OD600, single point; E. coli WT GFP vs humanized-ribosome RFP mutants, 24 h; hits give low values; DMSO median 0, no signal -100; GFP signal change (wild-type ribosome), % (test concentration not listed); 350,000 compounds, 1.6% hits; AID 720706, 2013;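 active means significant combined selectivity score with lowered wild-type GFP, culture density cut under 30%, mutant RFP and density less affected; inactive means any of these conditions unmet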
dFosB activator = activators of delta FosB homodimer, primary screen, biochemical, fluorescence polarization, TAMRA-CDK5 oligo, single point. activation, % at 25 µM. Protein FosB (Mus musculus), P13346. purified delta FosB; percent of positive-control signal above neutral wells. 340,000 compounds, 0.99% hits;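 active means mean activation above about 17%, with every replicate also reaching it, limit read from the data, passing the limit was not always enough; inconclusive means only one of the two conditions met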
Target sequence (P13346 whole entry, looked up): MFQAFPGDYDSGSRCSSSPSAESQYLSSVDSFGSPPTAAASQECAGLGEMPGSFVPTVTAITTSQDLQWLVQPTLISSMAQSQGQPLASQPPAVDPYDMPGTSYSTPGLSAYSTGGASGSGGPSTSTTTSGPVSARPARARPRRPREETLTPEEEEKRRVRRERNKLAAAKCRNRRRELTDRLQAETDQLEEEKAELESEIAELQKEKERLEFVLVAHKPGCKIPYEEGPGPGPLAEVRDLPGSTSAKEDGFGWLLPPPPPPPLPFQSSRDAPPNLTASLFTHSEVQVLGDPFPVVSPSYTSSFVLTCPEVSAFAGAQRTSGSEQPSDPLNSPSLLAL
XiGFP reactiv = activators of inactive X chromosome reactivation, primary screen, imaging, XiGFP fibroblasts, GFP high-content imaging, set 2 | XiGFP mouse fibroblasts, % GFP-positive cells imaging, 3 d; cells co-treated with 5-aza-dC sensitizer; scaled so ellipticine positive control = 100% | activation, % at 7.58 µM | 360,000 compounds, 0.055% hits | AID 743238, 2013;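 active means mean normalized replicate activation at least 10% and every replicate at or above 10%; inconclusive means only one of the two criteria met; inactive means mean below 10% and not all replicates reach 10%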;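 further: 0% = median of on-plate neutral control wells and 100% = ellipticine 6 µM median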
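material = 68-5-11 XiGFP fibroblast line | medium = DMEM plus 5-aza-dC sensitizer | schedule = 3 days compound exposure | benchmarks = positive control ellipticine, 6 µM final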
SR-BI DiI-HDL act = activators of SR-BI mediated DiI-HDL uptake, primary screen, ldlA[mSR-BI] CHO cells, DiI fluorescence | 320,000 compounds, 0.096% hits | activation, % at 12.5 µM | 3 h; 100 = double the neutral-control signal;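 active means mean replicate activation of at least 60% and every replicate at or above 60%; inconclusive means mean or all-replicate condition met, but not both; inactive means mean below 60% and not all replicates reaching 60%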;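 further: 0% = median plate neutral-control signal and 100% = twice that signal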
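material = CHO ldlA[mSR-BI] cells | medium = Ham's F12 with 0.5% BSA, HEPES 25 mM, pH 7.4 | reagent = fluorescent DiI-HDL, 10 µg/mL final | compound dosing = single-point compound dose | incubation = 3 h, 37 °C | measured by = bottom-read fluorescence, 550/595 nm | measure = HDL uptake via cellular fluorescence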
AID977621 = growth inhibition of wild-type GFP E. coli, dose response, H69 mutant RFP, cherry-pick. shares compounds with rRNA inh HTS. E. coli wild-type GFP strain growth, fluorescence, 24 h. activity change, negative = inhibition at 50 µM. 1,900 tested, under 10 active;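 active means Wild-type ribosome reporter drop at least double the humanized mutant ribosome reporter drop, growth loss under a set limit; inconclusive means no clear call, values can overlap the other calls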;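 further: wild-type GFP and H69 mutant RFP strains grown together 50/50 in each well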
AID977628 = E. coli growth inhibition, wild-type GFP versus h24 humanized RFP strain, dose response, h24 mutant RFP vs wild-type GFP, cherry-pick. shares compounds with rRNA inh HTS. E. coli WT GFP strain growth, fluorescence, 24 h. activity change, negative = inhibition at 50 µM. 1,900 tested, under 10 active;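 active means compound lowering the normal-ribosome reporter at least twice as much as the humanized-ribosome reporter, growth loss under a set limit; inconclusive means no clear call, values can overlap the other calls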;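 further: wild-type GFP and h24 humanized RFP strains co-cultured 1 to 1 per well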
Starred values were filed as active, the others as inactive; ? = inconclusive; . = not tested or not shown.

SMILES	PvdQ inh	SR-BI HDL uptake	rRNA inh HTS	dFosB activator	XiGFP reactiv	SR-BI DiI-HDL act	AID977621	AID977628
CCOc1ccccc1N(CC(=O)Nc1ccc2c(c1)OCCO2)S(C)(=O)=O	-4	-19	.	-7	.	19	.	.
COC(=O)c1c(C)cccc1C1CN=NC12Cc1ccccc1C2=O (stereo not given)	-8	-11	12	-2	0	11	.	.
CCn1c(=O)c(C(=O)CN(C)CC(=O)Nc2ccccc2Br)c(N)n(Cc2ccccc2)c1=O	-14	-31	-19	-2	0	31	.	.
COc1ccc(S(=O)(=O)Nc2ccc3c(c2)C(=O)N([C@H](C)CO)C[C@H](C)[C@H](CN(C)CC2CCCCC2)OCCCC[C@H](C)O3)cc1	.	.	1	.	1	.	.	.
N=C(N)c1ccc(OCCCCCOc2ccc(C(=N)N)cc2)cc1	12	16	-10	-6	0	14	.	.
CCCC(=O)N(CCc1ccc(OC)cc1)Cc1nc2ccccc2c(=O)[nH]1	3	-3	-21*	-6	.	3	.	-7.7
COc1cccc(C(=O)c2c[nH]c(C(=O)NCc3cccnc3)c2)c1	-7	-11	-29*	-10	0	11	.	-10
CC1(CCC(=O)N2CCCC(N3CCN(c4ccc(F)cc4)CC3)C2)CC1 (stereo not given)	-21	58	-25*	-7	0	-58	-3.1	?
CN(C)C(CNS(=O)(=O)c1cc([N+](=O)[O-])ccc1Cl)c1ccco1 (stereo not given)	8	-20	-2.3*	1	0	20	.	-12
O=C1c2cccc3cccc(c23)C(=O)N1CCCn1ccnc1	.	.	-21*	.	0	.	-15	?
COc1cc(NC(=O)c2cccc([N+](=O)[O-])c2)ccc1NC(=O)c1cc2ccccc2o1	1	49	2	8	0	-49	.	.
C=CCn1c(SCC(=O)N2CCCC2=O)nc2sc(CC)cc2c1=O	-1	-7	-23*	-7	0	7	-18	?
Cc1noc2ncnc(SCc3ccc(C(F)(F)F)cc3)c12	-2	8	-21*	-1	0	-8	-2.2	?
CCN(CC)c1ccc(N2C(=O)/C(=C/c3ccccn3)SC2=S)cc1	3	5	8	-7	0	-5	.	.
Cc1ccc(NC(=O)c2cc3c(s2)CCCC3)cc1S(=O)(=O)Nc1ccccc1Cl	22	68	.	-7	0	-68	.	.
O=C(COC(=O)c1n[nH]c2ccccc12)Nc1cccc(S(=O)(=O)N2CCOCC2)c1	-4	31	-25*	-5	0	-31	-18	-13
O=C(CSCc1c(Cl)cccc1Cl)NCc1ccccn1	-12	1	-23*	-1	0	-1	-5.6	-2.1
CSc1ccccc1C(=O)NCCc1ccc(S(=O)(=O)N2CCCCC2)cc1	2	5	-21*	2	.	-5	.	-13
COc1ccc(-c2cc(C(=O)Nc3ccc(C(N)=O)cc3)c3ccccc3n2)cc1OC	-11	48	-26*	8	0	-48	-8.5	-5.4
O=S(=O)(Cc1ccco1)Cc1nc(-c2ccc(Cl)cc2)cs1	.	.	-34*	.	0	.	-1.1	-4.7
COc1ccc(C#Cc2ccc([C@H]3[C@@H](CO)N4CCCCN(C(=O)Nc5cccc(F)c5)C[C@H]34)cc2)cc1	.	.	-48*	.	0	.	3.3	-14
OCCN(Cc1ccccc1)Cc1ccc(F)c(F)c1	-4	-15	-23*	-5	.	15	-11	-9.4
Nc1nc2nc(-c3cccs3)cc(C(F)(F)F)n2n1	-39	-6	9	-1	0	6	.	.
O=C(Nc1ccc(-c2nnc3n2CCCCC3)cc1)c1cc2ccccc2o1	-11	15	-20*	-9	0	-15	-7.4	-3.2
CCCN(Cc1nnc(-c2ccccc2Cl)o1)C(=O)c1ccc(C)c(S(=O)(=O)N2CCOCC2)c1	-14	19	-4	-7	0	-19	.	.
SMILES	PvdQ inh	SR-BI HDL uptake	rRNA inh HTS	dFosB activator	XiGFP reactiv	SR-BI DiI-HDL act	AID977621	AID977628
CCOC(=O)c1ccc(NC(=O)CN2CCN(c3ccccc3)CC2)cc1	4	-5	.	-7	.	5	.	.
CC1CCc2c(sc3ncn4c(SCC(=O)NCc5ccco5)nnc4c23)C1 (stereo not given)	5	6	-20*	-15	.	-6	-11	-8.4
O=C(C[C@H]1C[C@H]2c3cc(NS(=O)(=O)c4ccccc4)ccc3O[C@H]2[C@@H](CO)O1)NCC(F)(F)F	.	.	-1	.	0	.	.	.
O=C(Nc1cccc(Oc2ccc3c(c2)C(=O)NC3=O)c1)c1cccs1	5	-6	-30*	-17	0	6	-4.3	.
COc1ccc(/C=C(\C#N)C(=O)N2CCOCC2)cc1Br	1	-4	.	0	.	4	.	.
COc1ccc(CN2C(=O)NC(C)(c3ccc(C)cc3)C2=O)cc1F (stereo not given)	11	-10	-22*	-1	0	10	-9.9	?
COCC(=O)N1[C@@H]2CN(C(=O)Nc3ccccc3F)c3ccccc3[C@@H]2[C@@H]1CO	.	.	-18*	.	0	.	5.7	?
Cc1cc(C)c(OCC(=O)OCC(=O)N2CCc3ccccc3C2)c(C)c1	8	6	-16*	-5	0	-6	.	-9.6
N/C(=N\N=C\c1ccco1)SC1CC(=O)N(c2ccccc2)C1=O (stereo not given)	-2	14	-6	14	0	-14	.	.
CC(=O)Oc1ccc(N(C(C)=O)S(=O)(=O)c2ccc(C)cc2)c2ccccc12	4	15	-25*	-8	0	-15	-15	.
Cc1ccc(S(=O)(=O)N(C(=O)c2ccncc2)c2ccc(OC(=O)c3ccncc3)cc2)c(C)c1	-7	-13	-18*	-6	1	13	1.9	0.88
